The structures appear in SMILES notation. Calls of active or inactive are those of the source. The rule behind the calls is not given here.

One molecule from ChEMBL document CHEMBL6071149, “Synthesis and photo-induced anticancer activity of new 2-phenylethenyl-1H-benzo[e]indole dyes” (Eur J Med Chem, 2024) can be followed below.

A short description of series [1]: Cytotoxicity against human BJ cells under dark condition measured after 72 hrs by MTT assay. The class given is toxicity, cell-based. In outline:
(§1)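 Cells grown in phenol red-free DMEM with 10 % FBS, penicillin/streptomycin, 37 °C, 5 % CO₂. Compound added 24 h after plating and incubated 4 h. Irradiated cells received 414 nm LED light at 20 mW/cm², 10 J/cm², then were incubated 20 h or 68 h more. Dark plates were run in parallel without irradiation. MTT was added for 4 h, formazan dissolved in 10 % SDS, absorbance read at 570 nm. EC50 ± SD.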
(Tetrazolium assays rely on reduction of a dye to a coloured formazan, in cell work by metabolically active cells.)

Series [2] can be described thus: Cytotoxicity against human ARN-8 cells-derived from human A375 cells under dark condition measured after 72 hrs by MTT assay. The class given is functional, cell-based. As to conditions: ARN-8 cell. In outline: as §1
Series [3] is described as follows: Selectivity ratio of EC50 for human BJ cells under dark condition measured after 72 hrs by MTT assay to EC50 for human G361 cells pretreated for 4 hrs followed by light irradiation of 10 J/cm2 at 414 nm measured after 68 hrs by MTT assay. The class given is functional. In outline:
(§2)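 Ratio of dark EC50 to EC50 after 414 nm irradiation (10 J/cm²). MTT read-out; compound exposure 4 h before irradiation. Each dark value is paired with the matching post-irradiation incubation (20 h or 68 h).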

Series [4] can be described thus: Selectivity ratio of EC50 for human ARN-8 cells-derived from human A375 cells under dark condition measured after 24 hrs by MTT assay to EC50 for human ARN-8 cells-derived from human A375 cells pretreated for 4 hrs followed by light irradiation of 10 J/cm2 at 414 nm measured after 20 hrs by MTT assay. In kind it is functional, ARN-8 cell. In outline:
as §2

For series [5], the system named is G-361. In words: Induction of ROS production in human G361 cells pretreated for 4 hrs followed by light irradiation of 5 to 10 J/cm2 measured immediately by CM-H2DCFA probe based analysis. In kind it is functional, cell-based. As to conditions: dose <= 4.0 µM. In outline: (§3)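 Cells loaded next day with 5 µM CM-H₂DCFDA for 30 min, then placed in prewarmed PBS with 5 mM glucose. Compound exposure 4 h, followed by 414 nm irradiation at 5 or 10 J/cm²; dark samples run in parallel. Fluorescence read immediately at 492/530 nm. NAC (5 mM) pretreatment for 10 min gave negative controls. RFU normalised to untreated dark control.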

Series [6] deals with ARN-8 cell. In words: Induction of ROS production in human ARN-8 cells-derived from human A375 cells pretreated for 4 hrs followed by light irradiation of 5 to 10 J/cm2 measured immediately by CM-H2DCFA probe based analysis. The class given is functional. Particulars: dose <= 4.0 µM. In outline: as §3
Series [7] has as its system G-361. Nature of the series: Induction of ROS production in human G361 cells upto 4 uM treated for 4 hrs under dark condition by CM-H2DCFA probe based analysis. In kind it is functional, cell-based. In outline: as §3
In series [8] the test system is ARN-8 cell. Nature of the series: Induction of ROS production in human ARN-8 cells-derived from human A375 cells assessed as increase in singlet oxygen level upto 4 uM pretreated for 4 hrs followed by replacement of medium containing probe without compound for 30 mins and subsequent light irradiation of 5 to 10 J/cm2 measured immediately by DHR-123 probe based analysis. The class given is functional. In outline:
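Compound exposure 4 h, then medium replaced with PBS containing 5 µM DHR123 probe for 30 min. Probe removed, cells in PBS irradiated at 5 or 10 J/cm², dark samples in parallel. Fluorescence read immediately at 490/525 nm.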

Series [9] relates to G-361. Nature of the series: Induction of oxidative stress in human G361 cells assessed as increase in HO-1 level upto 4 uM under dark condition by immunoblot analysis. In kind it is functional, cell-based. (In general: In western blotting, separated proteins are transferred to a membrane and probed.)
For series [10], the system named is ARN-8 cell. Nature of the series: Induction of oxidative stress in human ARN-8 cells-derived from human A375 cells assessed as increase in HO-1 level upto 4 uM under dark condition by immunoblot analysis. In kind it is functional, cell-based.
The subject of series [11] is G-361. In words: Induction of apoptosis in human G361 cells assessed as increase in cleaved pro-caspase-9 level upto 4 uM pretreated for 4 hrs followed by light irradiation of 10 J/cm2 at 414 nm measured after 20 hrs by Western blot analysis. In kind it is functional, cell-based. As to conditions: time 24.0 hrs. The procedure, abridged: (§4)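 Compound exposure 4 h, then 414 nm irradiation, then 20 h further incubation. Lysates made in RIPA buffer, separated by SDS-PAGE and blotted to nitrocellulose. Primary antibodies in TBS with 4 % BSA and 0.1 % Tween 20, incubated overnight. Peroxidase secondary antibody with chemiluminescent detection. GAPDH served as loading control.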

Series [12] relates to ARN-8 cell. In words: Induction of apoptosis in human ARN-8 cells-derived from human A375 cells assessed as increase in cleaved PARP-1 level upto 4 uM pretreated for 4 hrs followed by light irradiation of 10 J/cm2 at 414 nm measured after 20 hrs by Western blot analysis. In kind it is functional, cell-based. Particulars: time 24.0 hrs. In outline:
as §4

Series [13] deals with ARN-8 cell. Nature of the series: Induction of apoptosis in human ARN-8 cells-derived from human A375 cells assessed as increase in cleaved pro-caspase-9 level upto 4 uM pretreated for 4 hrs followed by light irradiation of 10 J/cm2 at 414 nm measured after 20 hrs by Western blot analysis. In kind it is functional, cell-based. Particulars: time 24.0 hrs. The procedure, abridged:
as §4

Series [14] relates to ARN-8 cell. In words: Induction of apoptosis in human ARN-8 cells-derived from human A375 cells assessed as decrease in Bcl-2 level upto 4 uM pretreated for 4 hrs followed by light irradiation of 10 J/cm2 at 414 nm measured after 20 hrs by Western blot analysis. As to conditions: time 24.0 hrs. In kind it is functional, cell-based. In outline: as §4
Series [15] relates to ARN-8 cell. Nature of the series: Upregulation of Mcl-1 level in human ARN-8 cells-derived from human A375 cells upto 4 uM pretreated for 4 hrs followed by light irradiation of 10 J/cm2 at 414 nm measured after 20 hrs by Western blot analysis. In kind it is functional, cell-based. Particulars: time 24.0 hrs. In outline: as §4
Series [16] relates to G-361. Nature of the series: Induction of cell cycle arrest in human G361 cells assessed as increase in cell population at sub-G1 phase at 0.5 to 1 uM pretreated for 4 hrs followed by light irradiation of upto 10 J/cm2 at 414 nm measured after 20 hrs by flow cytometry. The class given is functional, cell-based. As to conditions: dose 0.5-1 µM, time 24.0 hrs. The procedure, abridged: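 Compound exposure 4 h (0.5 or 1 µM), then irradiation at increasing blue-light doses, then 20 h further incubation. Cells stained with propidium iodide; DNA content measured by flow cytometry with a 488 nm laser. Cell-cycle and subG1 distributions analysed.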
(In general: A flow cytometer gives signals particle by particle.)

For series [17], the system named is G-361. Nature of the series: Induction of DNA damage in human G361 cells assessed as increase in H2AX phosphorylation at Ser139 at 0.5 to 1 uM pretreated for 4 hrs followed by light irradiation of upto 10 J/cm2 at 414 nm measured after 20 hrs by Western blot analysis. In kind it is functional, cell-based. As to conditions: dose 0.5-1 µM, time 24.0 hrs. In outline: as §4

Series [18] deals with ARN-8 cell. In words: Induction of cell cycle arrest in human ARN-8 cells-derived from human A375 cells transfected with p53-responsive beta-galactosidase assessed as increase in p53 activation upto 4 uM pretreated for 4 hrs followed by light irradiation of 10 J/cm2 at 414 nm measured after 20 hrs by fluorescence based assay. The class given is functional. As to conditions: time 24.0 hrs. The procedure, abridged: (§5)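 ARN8 cells stably carrying the p53-responsive pRGΔfoslacZ reporter. Increasing compound concentrations for 4 h, then 414 nm irradiation at 2.5, 5, 7.5 or 10 J/cm², then 20 h further incubation. Cells lysed in 0.3 % Triton X-100. After 10 min, 4-methylumbelliferyl β-D-galactopyranoside added at a final 80 µM for 1 h. Fluorescence read at […].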

The test system of series [19] is ARN-8 cell. In words: Downregulation of p53 level in human ARN-8 cells-derived from human A375 cells transfected with p53-responsive beta-galactosidase at higher concentration pretreated for 4 hrs followed by light irradiation of 10 J/cm2 at 414 nm measured after 20 hrs by fluorescence based assay. In kind it is functional. Particulars: time 24.0 hrs. In outline:
as §5

Series [20] deals with ARN-8 cell. In words: Downregulation of p53 level in human ARN-8 cells-derived from human A375 cells at higher concentration pretreated for 4 hrs followed by light irradiation of 10 J/cm2 at 414 nm measured after 20 hrs by fluorescence based assay. The class given is functional. As to conditions: time 24.0 hrs.

One may read the EC50 as the midpoint of the concentration-response curve. Read a high EC50 as lower potency in that assay. For the molecule `COc1ccc(/C=C/C2=Nc3ccc4ccccc4c3C2(C)C)cc1[N+](=O)[O-]`, a half-maximal effect in [1] (EC50 at 72 h) was put at 8.3 µM. This molecule also returned an EC50 in series [2] of 7.3 µM. For the same molecule, the “Ratio EC50” value in series [3] was over 40; in [4], “>=15”. Besides, the Activity entry in the series on G-361 [5] and in the series with ARN-8 cell [6] was “Dose-Dependent Effect” in each case. In addition, the result in the series on G-361 [7] and with ARN-8 cell [8] was inactive. The outcome with G-361 [9], in the series on ARN-8 cell [10], in the series with G-361 [11], with ARN-8 cell [12], in the series on ARN-8 cell [13] and in the series with ARN-8 cell [14] was Active. The outcome in the series with ARN-8 cell [15], with G-361 [16], in the series on G-361 [17], in the series with ARN-8 cell [18], in the series with ARN-8 cell [19] and in the series with ARN-8 cell [20] was Active.
